The results in this text go back to paper PMC3475257 (The FASEB Journal, 2012).

Each structure is given as a SMILES string.

The experiment relates to fully infectious HXB2 HIV‐1. As to the kind of experiment: HXB2 virus infectivity assay. In kind it is cell-based. The conditions noted are these: up to 1 μM, TZM‐bl cells. An outline of the steps: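 TZM-bl reporter cells were seeded at 2×10^4 cells/well in 10% serum DMEM and left to adhere 18-24 h at 37°C. Medium was then swapped for serum-free DMEM containing 40 μg/ml DEAE-dextran. Test compound was added, followed by concentrated HXB2 stock diluted in the same medium. Infection ran 18 h at 37°C, with a luciferase (Steady-Glo) read-out.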

In the case of `CCCCCCCCCCCCCCC[C@@H](O)[C@@H](N)CO` [sphinganine, D‐erythrodihydrosphingosine], the “Effect of sphinganine alone on viral infectivity” value was “did not affect viral infectivity”.
